Test results from the EternaBench riboswitch data.

Test system: MS2 coat protein
Assay: apparent Kd, MS2 coat protein; higher = weaker binding; RNA-MaP array; FMN 200 µM where present
How it was run: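 Two titrations, one without ligand and one with constant ligand, were run with SNAP-549-labelled MS2 coat protein from 0.7 or 1.5 nM, doubling to 3 µM. The targets were designs transcribed by stalled E. coli RNA polymerase on Illumina sequencing-chip clusters, in 100 mM Tris-HCl pH 7.5, 80 mM KCl, 4 mM MgCl2, BSA, DTT, yeast tRNA and Tween-20. The apparent Kd is the median of filtered per-cluster binding-curve fits, with green signal normalised to red-channel RNA signal and control-cluster median Fmax.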

[1] = designed as: ON switch for flavin mononucleotide, no ligand
[2] = ligand present: flavin mononucleotide, designed as: ON switch for flavin mononucleotide
[3] = designed as: OFF switch for flavin mononucleotide, no ligand
[4] = ligand present: flavin mononucleotide, designed as: OFF switch for flavin mononucleotide

| Sequence | apparent Kd [1] [nM] | apparent Kd [2] [nM] | apparent Kd [3] [nM] | apparent Kd [4] [nM] |
| --- | --- | --- | --- | --- |
| AUUUAAAUGUCAGGAUAUGUUAGUUUAUACAUAGUAGAAGGGAUAAUUAUACUCAUGUACAUGAGGAUCACCCAUGUUAAAUAA | 206 | 107 | – | – |
| UUCGUGCAGCUUUGCUGUACGCGUACAUGAGGAUCACCCAUGUAGGAUAUGGUAGGCCAAGCUUACUAGAAGGAUAUAGUGAUC | – | – | 95.5 | 88.7 |
| GUUUAGUGAGGAUAUGCGGCAUCGAUCGAGCGCGGUCGGCUACAGAAGGCACAUGAGGAUCACCCAUGUUUCUC | – | – | 41 | 278 |
| GGGCCCGGUGUGAGGAUAUGCCCGGGUAAAUUUGGGCAGAAGGCACAUGAGGAUCACCCAUGUAAGCCGGGUUU | – | – | 14.8 | 12.9 |
| GGUUAAUAUCGAGGAUAUGUCUAGACACAUGAGGAUCACCCAUGUAUGUGUAUAGAAGGCGAUAUUAACAGCAUGUUACAUGCC | 38.1 | 16.8 | – | – |
| GCUUGUGAAGGAUAUACUGGCGACAUGCGCUCGACACGCGCACAUGAGGAUCACCCAUGUAGAAGGUCAAACAU | – | – | 20.9 | 21.3 |
| GGGUACAUCGGAGGAUAUCAUGUAAAUACAUGAGGAUCACCCAUGUCGAUGGAGGCAUCGGAGAUUGAGAAGGCCGAUGUACCG | 566 | 17.6 | – | – |
| UUAUUUUUACAGAAGGUUUAAUAAUAUGUAUGAGAAGGAUAUGUAACAUGAGGAUCACCCAUGUUUUGUCUAUAUGAGGAUCAU | – | – | 8.2 | 7.9 |
| GCACGGUUUGUAGGAUAUGCAUAGCAUUGCUAUGCAGAAGGACAUGAGGAUCACCCAUGUAUGUAUUCCAUACAUUUCCCGUGC | – | – | 5.62 | 5.63 |
| UCAUUAGCGGGCGGAUCGGUUGGACAUGAGGAUCACCCAUGUAGAAGGACCGGUGGAUUCCGGCGGUAGGAUAUACAUUUGGUG | – | – | 12.7 | 19.8 |
| UUUAUGUGAGGAUAUCAGUAGUAAAAAAAUAAAAUUACUACUGAGAAGGCACAUGAGGAUCACCCAUGUACUUC | – | – | 40.2 | 30.5 |
| GUCAGCUCGUGAGGAUAUACAACACUGCUUCGGCAGUGUAUUAAGAUCACAUGAGGAUCACCCAUGUAGAAGGAACGAGCUGAU | – | – | 7.52 | 24.2 |
| UUAUUUUGUCAAGGAUAUGUAGUAUUGAUUUGAAAACAUGAGGAUCACCCAUGUAUAUGGUGGGAACAGAAGGUGAAUGUUGAA | – | – | 311 | 290 |
| CGAGGCGUACAUGAGGAUCACCCAUGUACCUAACAACAAAGCAAGGAUAUCCUGGCUAUAAUACAGGAGAAGGUGUGGUCCUUA | – | 178 | – | – |
| CGGCUCUCAGGAUAUACCUCGGGUGGCCAACUGUUUCGUUUACAUGAGGAUCACCCAUGUAGAAGGGAGGGCAA | – | – | 49.7 | 27 |
| UUUAUUUUGCAAGGAUAUGUUUAAUUUUAGUUUCCUUACACAUGAGGAUCACCCAUGUUAUACUUACAGAAGGUGCAUAAUUUU | – | – | 173 | 94.6 |
| GCCAGUUAUGUAGGAUAUGCGAAGCGAGCCUGAGCAGAAGGACAUGAGGAUCACCCAUGUAUUGCGGUUUGAGUACUGAUCGCU | – | – | 27.9 | 107 |
| UACAUAAAUGAAGGAUAUCGAUAUCCAACAUGAGGAUCACCCAUGUUGAGGAUCACCCAUGUAAAUGAGAAGGUUAACAUAACU | 70.5 | 73.5 | – | – |
| AGAGCCUCGUGAGGAUAUACAUGAGGAUCACCCAUGUAAUAAGAUCAACGGAGGAAACUCCGAAUGUAGAAGGCACGAGGCUCA | – | – | 37.2 | 423 |
| GCUCUGCGAGGAUAUACAUGAGGAUCACCCAUGUGCGAGUUACUUGUGAGGUCGGUUGGUAGAAGGCGCGGAGG | – | – | 106 | 89.8 |
| CAGCGCUGUCGAGAGGAUAUGCUGUGAUGGACAUGAGGAUCACCCAUGUUAGCGAUAGCAUUACUGUAGAAGGCUCUACAGCUGC | 13.4 | 12.8 | – | – |
| UUCUUGGCAGGAUAUGCUCUCUUAGACAUGAGGAUCACCCAUGUGUUCAUUCUUUCUUUUGCAGAAGGGCCUUAAU | – | – | 56.5 | 69.9 |
| GGACGUCACAUGAACAUGAGGAUCACCCAUGUAAAUUCUCAUGAGGAUAUGGUUCCUAAUUGGAACCAGAAGGCGUGGACGUCC | 957 | 430 | – | – |
| AGCUGGUGACAGCAUCGAGCAAAACAUGAGGAUCACCCAUGUAGAAGGCUGUACGGUUACCGUACAGAGGAUAUACAUAGCUCG | – | – | 7.15 | 10 |
| AAAAAACAUGAGGAUCACCCAUGUGAGGAUAUCCUGGUUGAAAAAAAAAAAACAACCAGGAGAAGGCACAAAAA | – | – | 88.4 | 132 |
| GCAUGGAAAGUGAGGAUAUACCACUGGAUACAGUGGUAGAAGGCACAUGAGGAUCACCCAUGUUUCUACCAUGC | – | – | 13.4 | 19.1 |
| CGAUAUAUGAAGGGCGAACACGCACAUGAGGAUCACCCAUGUAGAAGGCGAUCCGCAACGCGGAUCGAGGAUAUAUAGUAUACA | – | – | 35.6 | 42.4 |
| UCUUAUUGCAAGGAUAUGCAAAUUAUUUUUUAAGCAGAAGGUGCAACAUGAGGAUCACCCAUGUUUCCGGGCAA | – | – | 15.3 | 42.9 |

| Sequence | apparent Kd [1] [nM] | apparent Kd [2] [nM] | apparent Kd [3] [nM] | apparent Kd [4] [nM] |
| --- | --- | --- | --- | --- |
| GUGCACAUUCGAGGAUAUCGGAGAGAGAUCCUUCGAGAAGGCGAUUCAUGAUGUAUUAUCCUGGACAUGAGGAUCACCCAUGUG | 579 | 288 | – | – |
| CGAUAUAUGAAGGACGGAAACGUACAUGAGGAUCACCCAUGUAGAAGGCGAUCCGCAACGCGGAUCGAGGAUAUAUAGUAUACA | – | – | 24.2 | 17.6 |
| AAUGAGUUUCUCACACUGUUCACAUGAGGAUCACCCAUGUACAGAAGGUAGAGACUUCCGGUCGCUAAGGAUAUGUAGAGGGUC | – | – | 5.05 | 6.01 |
| CGGCGCUGUUGAGAGGAUAUGCGGUGAUGGACAUGAGGAUCACCCAUGUUAGCGAUAGCAUUACGGUAGAAGGCUCUACAGCUGC | 17.9 | 14.1 | – | – |
| GCGUAUAAGGUGUAGCUAGACAUUCAAGAAGGGUGAAGAACAUGAGGAUCACCCAUGUAGUAGGUACAGGAUAUUGAUUUACGC | 656 | 372 | – | – |
| AUACAUGAGGAUCACCCAUGUUACAUGGCCUUGAUAGAUCGUAGAAGGAUGUUAUUAUUAAUUUCAUAGGAUAUACUAUUUAGU | – | – | 95.1 | 72.9 |
| GGAUCCAACACAGGAUAUGCUGGACUUUGUCCAGCAGAAGGGUGAAGAACAUGAGGAUCACCCAUGUGGAUCCAUAUAUUUUAU | 262 | 16.5 | – | – |
| AAUAGUGGCGUAGGAUAUCUGCGUACAUGAGGAUCACCCAUGUCUCCCAACUGCUGAGCUGGGACAGAGAAGGGCGACCGCAUA | 225 | 85.4 | – | – |
| AAAGGUGAUUCAGGAUAUGUGUAGGAGGGCGGCGCAGAAGGGAAUCUAGCCCGACGUCAUACAUGAGGAUCACCCAUGUAUGCC | 28.7 | 18.5 | – | – |
| AAGGGCUGAGGAUAUGCGCGGGCAAGAUCCUCAAUCCCAAAACAUGAGGAUCACCCAUGUAGAAGGCAGAAAUA | – | – | 33.2 | 24.2 |
| UUAUGAUUAAGAGGAUAUAUACAACAUGAGGAUCACCCAUGUACCCAUGUAGUAGAAGGCUUAUUUUUAUAUAAUAAUAUAAUU | 143 | 47.6 | – | – |
| CUCGGACAUGAGGAUCACCCAUGUGAGGAUAUGGUGCUAUCGUCAUUAGACGAUUGCGUUAGAAGGCAUAUUUU | – | – | 28.7 | 27.1 |
| GGACAGUCAGGAUAUACAUGAGGAUCACCCAUGUUGAGAUGUGAAAGGGCGGGAGUAGGUAGAAGGGACGAGAG | – | – | 31.3 | 27.5 |
| GUGUGCUGAGGAUAUACAGAGGAAGAUAAUACAAUAUAAGUACAUGAGGAUCACCCAUGUAGAAGGCAGAGUGU | – | – | 28.2 | 26.4 |
| GACUUGUUAGGAUAUCUUACUUUUGCAUCAUAGUAACCAUUGGAGAAGGGACAUGAGGAUCACCCAUGUUUGGU | – | – | 34.7 | 35 |
| GGUCCAUCAUGAGGAUAUGGCACCUUAUUGGUGCCAGAAGGCAUGUCUAUAGACAUGAGGAUCACCCAUGUGAUAAAUUGGACC | 523 | 49.9 | – | – |
| AUAAUGUGAGGAUAUCAGUAAGAAUGCUUCGGCAUUCUUACUGAGAAGGCACAUGAGGAUCACCCAUGUGAUUA | – | – | 201 | 964 |
| CUUUAAGUCGAGAAGGACAUGAGGAUCACCCAUGUAGGAUAUCGAUUAGCUUACAACCCGAGCCGCAUUGGUAUGACUGGUGGG | 12.9 | 6.23 | – | – |
| AGGAGGUUAGGAUAUGCUGCUCGUCACUUGCGUGAUGAGUAGCAGAAGGAACAUGAGGAUCACCCAUGUAAAGA | – | – | 29.7 | 35.1 |
| UGUACGUGAGGAUAUGGACGUAUCGAAGACAAGCUACGAUACCAGAAGGUACAUGAGGAUCACCCAUGUGGUUC | – | – | 376 | 370 |
| GACAUUAUAGGAUAUACAUGAGGAUCACCCAUGUCCGGCGGCCACCGCCAUUCACUGUGUAGAAGGGUAGUUUG | – | – | 87.9 | 68.8 |
| GCGUUAGUAUCACAUGUAUUACAUGAGGAUCACCCAUGUUACUAGGAUAUGUAUUAGUAUUAUCAACAGAAGGAGUAAUAACGC | – | – | 12.5 | 17.6 |
| AAACAUGUCCGAGGAUAUCUGGAAACAUUUUCAAGAGAAGGCGGACAUGAGGAUCACCCAUGUCUCUCCUCAUCAAAUCCAAGU | – | – | 21.4 | 148 |
| AUUUAGUGCGAGAAGGCGUGGUCACAUGAGGAUCACCCAUGUCAGUACACGAGGAUAUCGAUUCACUGUAUAAACACAAGUGAC | 53.8 | 6.22 | – | – |
| CCAUGGCAUGUAGGAUAUAUCUGACAAAGUCAGAUAGAAGGACAUGAGGAUCACCCAUGUAAACCGAAAGGAACAUAGCCAUGG | – | – | 6.36 | 6.96 |
| AACAAGUGAGGAUAUGAAAAUACAACAAACAAACAUCUACAUCAGAAGGCACAUGAGGAUCACCCAUGUUAAUC | – | – | 20.9 | 23.2 |
| UGUCGGACCAGAGGAUAUUACAUGAGGAUCACCCAUGUAUGAACCAAUAGCUGGAAACAGCAAUGUAAGAAGGCUGCUCCGACA | – | – | 9.74 | 105 |
